Measurements taken from ChEMBL document CHEMBL3120084, “Structure-function relationships of Nile blue (EtNBS) derivatives as antimicrobial photosensitizers” (Eur J Med Chem, 2014).
Active and inactive are the calls of the source. No cut-off for these calls is given here.

Columns and labels:
[1] = Octanol-phosphate buffered saline partition coefficient, log P of the compound at 100 uM after 30 mins; type: physicochemical
Procedure, shortened: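 Compound (100 μM) in 1.5 mL octanol plus 1.5 mL PBS, stirred overnight at room temperature, then left 30 min for phases to separate. Each phase was read by absorbance at the compound's peak, undiluted and diluted 1:2 and 1:10. Log10 of the octanol/PBS ratio is reported.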

[2] = system: Escherichia coli; assay: Antimicrobial activity against Escherichia coli ATCC 53868 assessed as log reduction in bacterial CFU incubated for 10 mins prior to irradiation with 10 J/cm2 of light; type: functional
Procedure, shortened: (§1)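 Bacteria grown overnight in BHI broth at 37°C with shaking, refreshed 3 h, adjusted to OD600 0.5 (10^8 CFU/ml), pelleted and resuspended in PBS. Suspensions held with photosensitizer (0.1-100 μM, diluted from 5 mM DMA stock) 10 min in dark at room temperature, then 635-nm light at 10 J/cm2 and 50 mW/cm2. Surviving CFU counted by serial dilution on nutrient agar after 18 h at 37°C; triplicates.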

[3] = Induction of reactive oxygen species generation at 5 uM using hydroxyphenyl-fluorescein probe by microplate spectrophotometer analysis in presence of 1 J/cm'2 to 15 J/cm'2 of light; type: physicochemical
Procedure, shortened: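 Cell-free assay in PBS: compound at 5 μM final with HPF probe at 5 μM final, 4 wells per group. 635-nm light given in sequential doses of 1 to 15 J/cm2. Fluorescence read in slow kinetic mode at excitation 490 nm and emission 515 nm, 2 nm bandpass.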

[4] = system: Acinetobacter baumannii; assay: Antimicrobial activity against Acinetobacter baumannii ATCC 51393 assessed as log reduction in bacterial CFU incubated for 10 mins prior to irradiation with 10 J/cm2 of light; type: functional; procedure, shortened: as §1
[5] = system: Escherichia coli; assay: Dark toxicity against Escherichia coli ATCC 53868 at 0.1 to 100 uM after 10 mins; type: organism-based; settings: in vivo
Procedure, shortened: (§2)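 Dark controls: 10^8 CFU/ml in PBS with photosensitizer for 10 min at room temperature, no illumination. Solvent controls contained 2% DMA. Viability read as CFU after serial dilution, plating on nutrient agar and 18 h dark incubation at 37°C; triplicate.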

[6] = system: Acinetobacter baumannii; assay: Dark toxicity against Acinetobacter baumannii ATCC 51393 at 0.1 to 100 uM after 10 mins; type: organism-based; settings: in vivo; procedure, shortened: as §2
[7] = Induction of reactive oxygen species generation at 5 uM using singlet oxygen sensor green probe by microplate spectrophotometer analysis in presence of 1 J/cm'2 to 15 J/cm'2 of light; type: physicochemical
Procedure, shortened: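 Cell-free assay in PBS: compound at 5 μM final with SOSG probe at 5 μM final, 4 wells per group. 635-nm light given in sequential doses of 1 to 15 J/cm2. Fluorescence read in slow kinetic mode at excitation 505 nm and emission 525 nm.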

[8] = system: Enterococcus faecalis; assay: Dark toxicity against Enterococcus faecalis ATCC 29212 at 0.1 to 100 uM after 10 mins; type: organism-based; settings: in vivo; procedure, shortened: as §2
[9] = system: Enterococcus faecalis; assay: Drug uptake in Enterococcus faecalis ATCC 29212 incubated for 10 mins in dark by fluorescence analysis; type: ADME, organism-based; settings: in vivo
Procedure, shortened: (§3)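 Cells (10^8/ml) held with compound at 0.05-10 μM for 10 min in dark at room temperature. They were then pelleted, washed twice in PBS and lysed in RIPA for 30 min at room temperature. Lysate fluorescence was read at compound-specific wavelengths and converted with per-compound calibration curves. Values were normalized to protein measured by BCA against BSA standards.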

[10] = system: Staphylococcus aureus; assay: Antimicrobial activity against Staphylococcus aureus 8325-4 assessed as log reduction in bacterial CFU incubated for 10 mins prior to irradiation with 10 J/cm2 of light; type: functional; procedure, shortened: as §1
[11] = system: Staphylococcus aureus; assay: Drug uptake in Staphylococcus aureus 8325-4 incubated for 10 mins in dark by fluorescence analysis; type: ADME, organism-based; settings: in vivo; procedure, shortened: as §3
[12] = system: Acinetobacter baumannii; assay: Drug uptake in Acinetobacter baumannii ATCC 51393 incubated for 10 mins in dark by fluorescence analysis; type: ADME, organism-based; settings: in vivo; procedure, shortened: as §3
[13] = system: Enterococcus faecalis; assay: Antimicrobial activity against Enterococcus faecalis ATCC 29212 assessed as log reduction in bacterial CFU incubated for 10 mins prior to irradiation with 10 J/cm2 of light; type: functional; procedure, shortened: as §1
[14] = system: Escherichia coli; assay: Drug uptake in Escherichia coli ATCC 53868 incubated for 10 mins in dark by fluorescence analysis; type: ADME, organism-based; settings: in vivo; procedure, shortened: as §3
[15] = system: Staphylococcus aureus; assay: Dark toxicity against Staphylococcus aureus 8325-4 at 0.1 to 100 uM after 10 mins; type: organism-based; settings: in vivo; procedure, shortened: as §2
[16] = system: Escherichia coli; assay: Dark toxicity against Escherichia coli ATCC 53868 at 50 uM after 10 mins; type: organism-based; settings: in vivo; procedure, shortened: as §2
[17] = system: Staphylococcus aureus; assay: Dark toxicity against Staphylococcus aureus 8325-4 at 50 uM after 10 mins; type: organism-based; settings: in vivo; procedure, shortened: as §2
[18] = system: Enterococcus faecalis; assay: Dark toxicity against Enterococcus faecalis ATCC 29212 at 50 uM after 10 mins; type: organism-based; settings: in vivo; procedure, shortened: as §2
[19] = system: Acinetobacter baumannii; assay: Dark toxicity against Acinetobacter baumannii ATCC 51393 at 50 uM after 10 mins; type: organism-based; settings: in vivo; procedure, shortened: as §2

Row | Compound | logP at 0.5 h, 100 µM [1] | Activity [2] | Activity [3] | Activity [4] | Activity [6] | Activity [7] | Activity [8] | Drug uptake [9] | log10cfu [10] | Drug uptake [11] | Drug uptake [12] | log10cfu [13] | Drug uptake [14] | Activity [15] | further results
1 | CC/N=c1/cc2sc3cc(N(CC)CC)ccc3nc-2c2c(NC(C)=O)cccc12.Cl | 1.36 | inactive | Active | inactive | Toxic | Active |  |  |  |  |  |  |  |  | Activity [5]: Toxic
2 | CCCS(=O)(=O)N(CC)c1cccc2/c(=N\CC)cc3sc4cc(N(CC)CC)ccc4nc-3c12.Cl | 2.19 | inactive | Active | inactive |  | Active | Toxic | Active | 4 | Active | Active | >5 | Active | Toxic | 
3 | CC/N=c1/cc2sc3cc(N(CC)CC)ccc3nc-2c2c([N+](=O)[O-])cccc12.Cl | 2.03 |  | Active |  |  | Active | Toxic | Active | 5 | Active | Active | 5 | Active | Toxic | 
4 | CCCS(=O)(=O)N(CC)c1cccc2c3nc4ccc(N(CC)CC)cc4sc-3c/c(=N\CC)c12.Cl | 2.45 | inactive | Active | inactive | Non-toxic | Active | Non-toxic | Active | >5 | Active | Active |  | Active | Non-toxic | Activity [5]: Toxic
5 | CC/N=c1/cc2sc3cc(N(CC)CC)ccc3nc-2c2c(N)cccc12.Cl | 1.77 |  | Active |  |  | Active |  | Active | <3 | Active | Active |  | Active |  | 
6 | CC/N=c1/cc2sc3cc(N(CC)CC)ccc3nc-2c2ccccc12.Cl | 2.87 |  | Active |  |  | Active |  | Active | >6 | Active | Active | >6 | Active |  | log10cfu [2]: >6; Activity [16]: Toxic; Activity [17]: Non-toxic; log10cfu [4]: >6; Activity [18]: Toxic; Activity [19]: Toxic
7 | CCN(CC)c1ccc2nc3c4ccccc4/c(=N\CCNC(=N)N)cc-3sc2c1.Cl.Cl | 0.49 |  | Active |  | Toxic | Active | Toxic | Active | >5 | Active | Active | >5 | Active | Toxic | log10cfu [2]: >5; log10cfu [4]: >5
